Test results: ChEMBL document CHEMBL1137781, “Synthesis and preclinical evaluation of novel PET probes for P-glycoprotein function and expression” (J Med Chem, 2009)

What was measured:
[1] = Biodistribution in Wistar rat cingulate cortex at 40+/-4 MBq, iv after 80 mins; type: ADME, organism-based; conditions: in vivo
Summary of the method: (§1)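 Male Wistar rats (12 h light/dark, chow ad libitum) were fitted with a femoral arterial cannula under isoflurane. They were pretreated via tail vein with saline, cyclosporin A (50 mg/kg), or nonradioactive tracer compound (15 mg/kg; 10 mg/mL in saline with 35% ethanol). The 11C tracer was then given via penile vein, followed by 76 min microPET. Animals were then terminated; excised tissues were weighed and gamma-counted with decay correction. Values are SUVs (tissue MBq/g × body weight g / injected MBq).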

[2] = Biodistribution in 50 mg/kg cyclosporin A pretreated Wistar rat frontal cortex at 27+/-2 MBq, iv after 80 mins; type: ADME, organism-based; design: dose 50 mg/kg, route intravenous; conditions: in vivo
Striatum [3] = assay: Biodistribution in Wistar rat striatum at 40+/-4 MBq, iv after 80 mins; type: ADME, organism-based; conditions: in vivo
Hippocampus [4] = assay: Biodistribution in Wistar rat hippocampus at 40+/-4 MBq, iv after 80 mins; type: ADME, organism-based; conditions: in vivo; summary of the method: as §1
Brain [5] = assay: Biodistribution in 50 mg/kg cyclosporin A pretreated Wistar rat brain at 27+/-2 MBq, iv after 25 mins; type: ADME, organism-based; design: dose 50 mg/kg, route intravenous; conditions: in vivo
Summary of the method: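 Male Wistar rats pretreated with saline or cyclosporin A (50 mg/kg, tail vein), then given the [11C] tracer via penile vein. Dynamic microPET with a whole-brain 3D ROI. SUV read from the time-activity curve at 25 min, assuming 1 g/mL tissue density. Mean ± SEM.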

Spleen = assay: Biodistribution in Wistar rat spleen at 40+/-4 MBq, iv after 80 mins; type: ADME, organism-based; conditions: in vivo
Colon = assay: Biodistribution in Wistar rat colon at 40+/-4 MBq, iv after 80 mins; type: ADME, organism-based; conditions: in vivo; summary of the method: as §1
Hippocampus [6] = assay: Biodistribution in 50 mg/kg cyclosporin A pretreated Wistar rat hippocampus at 27+/-2 MBq, iv after 80 mins; type: ADME, organism-based; design: dose 50 mg/kg, route intravenous; conditions: in vivo
Rattus norvegicus = assay: AUC in 50 mg/kg cyclosporin A pretreated Wistar rat at 27+/-2 MBq, iv; type: ADME, organism-based, Plasma; design: dose 50 mg/kg, route intravenous; conditions: in vivo
Summary of the method: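 Male Wistar rats with a femoral arterial cannula placed under isoflurane. Saline or cyclosporin A (50 mg/kg, commercial solution) given via tail vein, then the [11C] tracer via penile vein. Dynamic microPET over the brain for 76 min, with 14 arterial samples to 60 min. Plasma counted in a γ counter. AUC of whole-brain or plasma SUV over 0-60 min.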

Brain [7] = assay: Biodistribution in Wistar rat brain at 40+/-4 MBq, iv after 25 mins; type: ADME, organism-based; conditions: in vivo
Muscle tissue = assay: Biodistribution in Wistar rat muscle at 40+/-4 MBq, iv after 80 mins; type: ADME, organism-based; conditions: in vivo; summary of the method: as §1
Pancreas [8] = assay: Biodistribution in Wistar rat pancreas at 40+/-4 MBq, iv after 80 mins; type: ADME, organism-based; conditions: in vivo; summary of the method: as §1
Kidney = assay: Biodistribution in Wistar rat kidney at 40+/-4 MBq, iv after 80 mins; type: ADME, organism-based; conditions: in vivo; summary of the method: as §1
[9] = Biodistribution in 50 mg/kg cyclosporin A pretreated Wistar rat red blood cells at 27+/-2 MBq, iv after 80 mins; type: ADME, organism-based, Erythrocyte; design: dose 50 mg/kg, route intravenous; conditions: in vivo
[10] = Biodistribution in Wistar rat entorhinal cortex at 40+/-4 MBq, iv after 80 mins; type: ADME, organism-based; conditions: in vivo; summary of the method: as §1
Liver = assay: Biodistribution in Wistar rat liver at 40+/-4 MBq, iv after 80 mins; type: ADME, organism-based; conditions: in vivo; summary of the method: as §1
[11] = Biodistribution in 50 mg/kg cyclosporin A pretreated Wistar rat cingulate cortex at 27+/-2 MBq, iv after 80 mins; type: ADME, organism-based; design: dose 50 mg/kg, route intravenous; conditions: in vivo
Summary of the method: (§2)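 Male Wistar rats pretreated via tail vein with saline or cyclosporin A (50 mg/kg, commercial solution), then given the [11C] tracer via penile vein. After microPET scanning the anesthetized rats were killed. Tissues were excised and weighed, and blood was centrifuged into plasma and cells. γ counting with decay correction. Results as SUV (tissue MBq/g × body weight/injected dose).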

[12] = Biodistribution in 50 mg/kg cyclosporin A pretreated Wistar rat fat at 27+/-2 MBq, iv after 80 mins; type: ADME, organism-based, Adipose tissue; design: dose 50 mg/kg, route intravenous; conditions: in vivo; summary of the method: as §2
Plasma [13] = assay: Biodistribution in 50 mg/kg cyclosporin A pretreated Wistar rat plasma at 27+/-2 MBq, iv after 80 mins; type: ADME, organism-based; design: dose 50 mg/kg, route intravenous; conditions: in vivo
[14] = Biodistribution in Wistar rat amygdala at 40+/-4 MBq, iv after 80 mins; type: ADME, organism-based; conditions: in vivo
Pons = assay: Biodistribution in 50 mg/kg cyclosporin A pretreated Wistar rat pons at 27+/-2 MBq, iv after 80 mins; type: ADME, organism-based; design: dose 50 mg/kg, route intravenous; conditions: in vivo
Plasma [15] = assay: Biodistribution in Wistar rat plasma at 40+/-4 MBq, iv after 60 mins; type: ADME, organism-based; conditions: in vivo, 1 h
Cerebellum = assay: Biodistribution in Wistar rat cerebellum at 40+/-4 MBq, iv after 80 mins; type: ADME, organism-based; conditions: in vivo
Pancreas [16] = assay: Biodistribution in 50 mg/kg cyclosporin A pretreated Wistar rat pancreas at 27+/-2 MBq, iv after 80 mins; type: ADME, organism-based; design: dose 50 mg/kg, route intravenous; conditions: in vivo
[17] = Biodistribution in 50 mg/kg cyclosporin A pretreated Wistar rat entorhinal cortex at 27+/-2 MBq, iv after 80 mins; type: ADME, organism-based; design: dose 50 mg/kg, route intravenous; conditions: in vivo; summary of the method: as §2
[18] = Biodistribution in Wistar rat frontal cortex at 40+/-4 MBq, iv after 80 mins; type: ADME, organism-based; conditions: in vivo; summary of the method: as §1
[19] = Biodistribution in 50 mg/kg cyclosporin A pretreated Wistar rat bulbus olfactorius at 27+/-2 MBq, iv after 80 mins; type: ADME, organism-based, Olfactory bulb; design: dose 50 mg/kg, route intravenous; conditions: in vivo; summary of the method: as §2
Striatum [20] = assay: Biodistribution in 50 mg/kg cyclosporin A pretreated Wistar rat striatum at 27+/-2 MBq, iv after 80 mins; type: ADME, organism-based; design: dose 50 mg/kg, route intravenous; conditions: in vivo

## COc1cc2c(cc1OC)CN(CCCC1CCCc3c(O[11CH3])cccc31)CC2 (stereo not drawn)
[1]
  SUV: 0.37
[2]
  SUV: 1.06
Striatum [3]
  SUV: 0.31
Hippocampus [4]
  SUV: 0.3
Brain [5]
  SUV: 2.17
Spleen
  SUV: 1.64
Colon
  SUV: 1.37
Hippocampus [6]
  SUV: 0.86
Rattus norvegicus
  AUC: 97%
Brain [7]
  SUV: 0.88
Muscle tissue
  SUV: 0.37
Pancreas [8]
  SUV: 3.16
Kidney
  SUV: 1.45
[9]
  SUV: 0.16
[10]
  SUV: 0.35
Liver
  SUV: 3.27
[11]
  SUV: 0.88
[12]
  SUV: 0.31
Plasma [13]
  SUV: 0.32
[14]
  SUV: 0.37
Pons
  SUV: 1.28
Plasma [15]
  SUV: 0.34
Cerebellum
  SUV: 0.5
Pancreas [16]
  SUV: 2.91
[17]
  SUV: 1.23
[18]
  SUV: 0.36
[19]
  SUV: 0.84
Striatum [20]
  SUV: 0.87
